Source: PubChem (The Scripps Research Institute Molecular Screening Center)
PAD4 inh: PAD4 (human) enzyme inhibition | Q9UM07 | recombinant PAD4, RCA probe fluorescence polarization | inhibition, % at 6.36 µM | actives 0.41% (n = 330,000);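 active means percent inhibition above a cutoff equal to the mean of all tested compounds plus 3 SD, cut at about 15% in these data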
Fh CTSL1 inh: blocks F. hepatica cathepsin L1 in PFM18AAP counter-screen | recombinant F. hepatica cathepsin L1, Z-Leu-Arg-MCA fluorescence | inhibition, % at 5.96 µM | actives 0.49% (n = 300,000);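 active means inhibition above the mean of all tested compounds plus 3 SD, set per screening campaign, cut at about 17% in these data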
GSTO1 counter: GSTO1 inhibition, counter-screen for RBBP9 inhibitors | inhibition, % at 5.96 µM | P78417 | AID 1974 | recombinant GSTO1, activity-based probe fluorescence polarization | actives 1.1% (n = 300,000);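 active means inhibition above the campaign mean inhibition plus 3 SD, cut at about 35% in these data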
Target sequence (P78417 whole entry, looked up): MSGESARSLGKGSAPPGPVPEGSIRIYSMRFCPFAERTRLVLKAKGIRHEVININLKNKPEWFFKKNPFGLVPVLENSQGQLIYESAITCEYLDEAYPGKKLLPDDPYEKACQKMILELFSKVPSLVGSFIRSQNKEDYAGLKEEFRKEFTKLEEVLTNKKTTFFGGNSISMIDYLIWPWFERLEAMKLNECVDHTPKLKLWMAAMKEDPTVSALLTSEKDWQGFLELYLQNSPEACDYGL
TDP2 absorb: TDP2 (human) inhibition, absorbance primary screen. O95551. recombinant TDP2, T5PNP hydrolysis, p-nitrophenol absorbance 415 nm. inhibition, % at 12.8 µM. actives 0.34% (n = 370,000). AID 720702;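 active means inhibition above the mean of all tested compounds plus 3 SD, set per campaign, cut at about 25% in these data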
Target sequence (O95551 whole entry, looked up): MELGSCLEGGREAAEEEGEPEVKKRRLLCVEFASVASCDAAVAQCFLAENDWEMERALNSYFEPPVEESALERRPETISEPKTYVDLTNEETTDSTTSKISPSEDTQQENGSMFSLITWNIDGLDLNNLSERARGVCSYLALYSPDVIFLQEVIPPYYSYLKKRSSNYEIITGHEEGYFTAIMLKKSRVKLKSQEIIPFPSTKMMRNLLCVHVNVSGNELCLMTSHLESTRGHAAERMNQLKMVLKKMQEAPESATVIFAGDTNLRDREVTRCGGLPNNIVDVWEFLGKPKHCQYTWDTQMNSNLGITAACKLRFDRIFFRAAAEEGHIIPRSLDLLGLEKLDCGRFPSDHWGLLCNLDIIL
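System: recombinant human TDP2 / Amount: 120 nM TDP2 per well / Also added: 5 mM T5PNP chromogenic substrate / Doses: 12.8 µM single point, 1% DMSO / Incubation: 2 h at 37 °C / Detection: p-Nitrophenol epi absorbance / Evaluation: % inhibition relative to enzyme-containing and enzyme-free wells / Repeats: singlicate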
GSTO1 confirm: GSTO1 (human) inhibition, confirmation | shares compounds with GSTO1 counter | recombinant GSTO1, probe fluorescence polarization | actives 54% (n = 2,400) | inhibition, % at 5.96 µM | AID 2176;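 active means inhibition above the primary screen's cutoff, its mean inhibition plus 3 SD, cut at about 35% in these data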;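 further: loss of polarization as inhibitors block binding of rhodamine sulfonate ester activity probe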
GSTO1 recomb ABPP: blocks recombinant human glutathione S-transferase omega 1. shares compounds with GSTO1 counter. recombinant GSTO1, gel ABPP SE-Rh probe fluorescence. inhibition, % at 1 µM. actives 30% (n = 130);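 active means inhibition of the enzyme GSTO1 above about 75%, limit read from the data; inactive means inhibition below that limit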
Each line names hits and unclear results; the compound was inactive in the other large screens (follow-up assays come after a bar, where shown). Compounds with a hit are over-represented: about 1.4% of the library has one in this group of screens.

Cc1ccccc1NCC(=O)N=Nc1c(O)[nH]c2ccc([N+](=O)[O-])cc12	GSTO1 counter 45 | GSTO1 confirm 50
COc1ccccc1-c1nnc(NC(=O)C(C)SC2=NCCS2)s1 (stereo unspecified)	GSTO1 counter 48.2 | GSTO1 confirm 61.8
CCc1ccc(S(=O)(=O)/N=C2\C=C(Nc3ccc(C(=O)O)cc3)C(=O)c3ccccc32)cc1	PAD4 inh 69.4, Fh CTSL1 inh 79.1, GSTO1 counter 93.9, TDP2 absorb 72.0 | GSTO1 confirm 91.2
COc1ccccc1C(=O)Nc1nc(-c2cccs2)c(NC(C)=O)s1	GSTO1 counter 39 | GSTO1 confirm inactive
COc1cc2c(cc1NC(=O)CSc1nnc(Cc3cccs3)n1C)oc1ccccc12	GSTO1 counter 45.9 | GSTO1 confirm inactive
CCOc1ccccc1NC(=O)COC(=O)C(CC(C)C)N1C(=O)C2CC=CCC2C1=O (stereo unspecified)	none
CCOc1ccc(C2CC(c3cccc(C)c3)n3ncnc3N2)cc1 (stereo unspecified)	none
CCN(Cc1ccc(OC)c(F)c1)C(=O)C1CCCO1 (stereo unspecified)	none
CC1CCc2c(sc3nc(C(C)(C)C)nc(N4CCN(C(=O)CCl)CC4)c23)C1 (stereo unspecified)	GSTO1 counter 73.5 | GSTO1 confirm 73.5 | GSTO1 recomb ABPP inactive
CC(C)(C)C1CCN2CCCC(c3ccccc3)(C1)C2=O (stereo unspecified)	none (no result: PAD4 inh, Fh CTSL1 inh, GSTO1 counter)
CN(C)c1ccc([N+](=O)[O-])cc1C(=O)NCC(c1ccco1)N(C)C (stereo unspecified)	none
Cc1ccc(N/N=C2\CC(=O)c3ccccc32)cc1Cl	GSTO1 counter 48.2 (no result: TDP2 absorb) | GSTO1 confirm inactive
O=C(CCc1ccccc1)N[C@H]1[C@H](OCc2ccccc2)CCC[C@@]12C(=O)N(Cc1ccccc1)c1ccc(-c3ccsc3)cc12	none (no result: PAD4 inh, Fh CTSL1 inh, GSTO1 counter)
Cc1nc2c(O)cccc2cc1CO	GSTO1 counter 49.9 | GSTO1 confirm inactive
CC(C)C[C@@H]1COc2cc(NCCO)ccc2S(=O)(=O)N1	none (no result: PAD4 inh, Fh CTSL1 inh, GSTO1 counter)
CCN(Cc1ccc(OC)c(F)c1)C(=O)CCl	GSTO1 counter 98 | GSTO1 confirm 101 | GSTO1 recomb ABPP inactive
Nc1nc2c(s1)CCc1c-2cnn1-c1ccccc1	PAD4 inh 40.4, GSTO1 counter 72.3 (no result: TDP2 absorb) | GSTO1 confirm 70.7
O=c1cc2oc3cc(O)c(O)cc3c(-c3ccccc3[N+](=O)[O-])c-2cc1O	GSTO1 counter 49.6 | GSTO1 confirm 40.8
O=C(Nc1ccc(F)cc1)OCc1cn(Cc2cccc(Cl)c2)nn1	none (no result: PAD4 inh, Fh CTSL1 inh, GSTO1 counter)
CCCCCC[C@@H](CN(CCCC)S(C)(=O)=O)c1ccccc1	none (no result: PAD4 inh, Fh CTSL1 inh, GSTO1 counter)
O=S1(=O)c2ccc(N3CCCC3)cc2Oc2ccccc2CN1Cc1cn(Cc2cccc(C(F)(F)F)c2)nn1	none (no result: PAD4 inh, Fh CTSL1 inh, GSTO1 counter)
C=CCN(CC#CCN(C)C(=O)c1cccn1C(=O)OC(C)(C)C)Cc1ccc(OC)cc1OC	none (no result: PAD4 inh, Fh CTSL1 inh, GSTO1 counter)
COc1ccc(C2CC(c3ccccc3)=NN2C(=O)COC(=O)c2ccc(Cl)nc2)cc1 (stereo unspecified)	none
O=C(CCl)N(c1ccccc1)C1CCS(=O)(=O)C1 (stereo unspecified)	GSTO1 counter 79.2 | GSTO1 confirm 85.1 | GSTO1 recomb ABPP inactive
O=c1c(O)c(-c2ccc(O)c(O)c2)oc2cc(O)cc(O)c12	GSTO1 counter 57 | GSTO1 confirm 66
Cn1c(N)c(C(=O)CCc2ccccc2)c(=O)n(C)c1=O	none (no result: PAD4 inh, Fh CTSL1 inh, GSTO1 counter)
CN(c1ccc(NC(=O)Cc2c[nH]c3ccccc23)cc1)c1ccccn1	none (no result: PAD4 inh, Fh CTSL1 inh, GSTO1 counter)
CCc1cccc2c1NC1(CCCC1)CC2C (stereo unspecified)	none
CCN1C(=O)C2(C(C#N)=C(N)Oc3c2c(C)nn3-c2ccccc2)c2ccccc21 (stereo unspecified)	GSTO1 counter 39 (no result: TDP2 absorb) | GSTO1 confirm inactive
Cc1ccc(NC(=O)c2cc(CC(C)C)nc3ccccc23)cc1	GSTO1 counter 42 | GSTO1 confirm inactive
COC(=O)C1CN(Cc2cn(CCOC(C)=O)nn2)CCS(=O)(=O)N1Cc1ccc(Cl)cc1 (stereo unspecified)	none (no result: PAD4 inh, Fh CTSL1 inh, GSTO1 counter)
Cc1nn(-c2ccccc2)c(C)c1C=NNC(=O)CSc1nc2ccccc2n1C	none (no result: PAD4 inh, Fh CTSL1 inh, GSTO1 counter)
COc1ccc(C2C(O)C(c3c[nH]c4ccccc34)=NN2C(=O)CCl)cc1 (stereo unspecified)	Fh CTSL1 inh 43.3, GSTO1 counter 87.6 | GSTO1 confirm 93.3
CCN(CC)C(=O)C(C)N(C#N)c1nc(NC(C)C)nc(NC(C)C)n1 (stereo unspecified)	none
CC(=O)C(C(C)=O)c1c(Cl)c(O)c(O)c2c(C(=O)c3ccccc3)coc12	GSTO1 counter 58 | GSTO1 confirm inactive
Cc1ccc(S(=O)(=O)C(C#N)c2nc3ccccc3nc2N2CCCC2)cc1 (stereo unspecified)	GSTO1 counter 51, TDP2 absorb 37 | GSTO1 confirm inactive
CCOC(=O)Cc1nnc(NC(=O)CSc2ccc(C)cc2)s1	none
Cc1ccc(-n2nc3c(N4CCC(C(=O)N5CCCCCC5)CC4)nnc(C)c3c2C)cc1	none (no result: TDP2 absorb)
O=c1cc(-c2ccc(O)c(O)c2)oc2cc(O)cc(O)c12	GSTO1 counter 50 | GSTO1 confirm 47
CC[C@H](C)/C=C/C1=CC2=C(Cl)C(=O)[C@@]3(C)OC(=O)C(C(=O)[C@H](C)[C@@H](C)O)=C3C2=CO1	GSTO1 counter 46.6 (no result: TDP2 absorb) | GSTO1 confirm inactive
Cc1ccc(C(=O)NCC(=O)OCc2nc3sc(C)c(C)c3c(=O)[nH]2)cc1	none (no result: PAD4 inh, Fh CTSL1 inh, GSTO1 counter)
COC(=O)CCC(=O)OC1(C)C(=O)C=C2C=C3CCCN3C=C2C1=O (stereo unspecified)	GSTO1 counter 38 | GSTO1 confirm inactive
Cc1cc(C)c(NC(=O)CSc2nccn2C)c(C)c1	none
N=C1CCC(=N)c2c1c(O)c1ccccc1c2O	PAD4 inh 43, Fh CTSL1 inh 19, GSTO1 counter 77 (no result: TDP2 absorb) | GSTO1 confirm 77
COC(CN(C(=O)CCl)C(C(=O)NC1CCCCC1)c1ccc(Cl)cc1)OC (stereo unspecified)	Fh CTSL1 inh 82, GSTO1 counter 73 | GSTO1 confirm 98 | GSTO1 recomb ABPP inactive
Cc1ccccc1Nc1cc2ccccc2c(=O)[nH]1	PAD4 inh 59, Fh CTSL1 inh 83, GSTO1 counter 74 (no result: TDP2 absorb) | GSTO1 confirm 45
Cc1cc2ccccc2c(=O)[nH]1	none
CCCCOCCCNC(=O)C[C@H]1C[C@@]2(C(=O)OC)C(=C[C@H](C(C)C)O[C@@H]2C2CC2)N(CCc2ccc(OC)c(OC)c2)C1=O	none (no result: PAD4 inh, Fh CTSL1 inh, GSTO1 counter)
Cc1ccc(NC(=O)C2C3C=CC4(O3)C2C(=O)N(CCCN2CCCC2)C4C(=O)NC2CCCCC2)cc1Cl (stereo unspecified)	none
Cc1cc(C)n(-c2cc(O)c(-n3nc(C)cc3C)cc2O)n1	GSTO1 counter 46.5 | GSTO1 confirm inactive
Cc1cccc(OCC(=O)N=Nc2c(O)[nH]c3ccc([N+](=O)[O-])cc23)c1	none
